Molecules are shown by their SMILES. In all, about 200,000 compounds went through this assay and fewer than 10 were called active.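 Rule for the calls: active = activation factor at least 2 at 20 µM; inactive = the rest.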 Only a sample is shown.

The target in this test is Alkaline phosphatase, tissue-nonspecific isozyme (Homo sapiens) (UniProt P05186). As to the kind of experiment: activation of human TNAP, high DEA acceptor – biochemical, luminescence, uHTS, primary screen (AID 1136). The following applies: purified TNAP, CDP-star luminescence, 1 M DEA, 30 min; at 20 µM; active compounds read high; 0 = EDTA background, 1 = DMSO-only activity. In short, it runs like this: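 Dosing: 20 µM single point. System: human TNAP. Amount: TNAP 1/800 final. Incubation: 30 min, room temperature. Read-out: TNAP activation factor scaled between EDTA and DMSO control wells. Signal: luminescence from CDP-star hydrolysis. Medium: 1 M DEA, pH 9.8, Mg2+, Zn2+. Control set: EDTA negative control, DMSO positive control.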
Alkaline phosphatase, tissue-nonspecific isozyme (Homo sapiens), sequence (P05186 whole entry, looked up): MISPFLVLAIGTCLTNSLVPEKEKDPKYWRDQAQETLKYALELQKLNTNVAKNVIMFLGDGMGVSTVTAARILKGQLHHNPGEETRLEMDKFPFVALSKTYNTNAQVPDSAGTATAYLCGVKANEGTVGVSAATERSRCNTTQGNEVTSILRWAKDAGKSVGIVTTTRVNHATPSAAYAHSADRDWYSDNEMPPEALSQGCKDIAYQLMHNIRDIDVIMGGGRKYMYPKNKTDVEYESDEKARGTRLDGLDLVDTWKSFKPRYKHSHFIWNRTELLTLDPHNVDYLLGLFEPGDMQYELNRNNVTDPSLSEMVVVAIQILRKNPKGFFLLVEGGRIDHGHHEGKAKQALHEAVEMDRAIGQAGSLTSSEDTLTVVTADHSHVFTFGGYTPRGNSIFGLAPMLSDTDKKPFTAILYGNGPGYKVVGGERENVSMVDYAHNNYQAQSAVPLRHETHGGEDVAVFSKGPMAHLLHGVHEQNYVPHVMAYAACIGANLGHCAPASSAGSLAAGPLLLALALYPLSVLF
Consider `CN(C)C(CNC(=O)c1ccc(S(=O)(=O)NCc2ccco2)cc1)c1ccccc1` (stereo not given), for which the activation factor was 1 (inactive).

For `Oc1cccc(C2c3[nH]c4ccccc4c3CCN2Cc2cnn(-c3ccccc3)c2)c1` (stereo not given), the activation factor was 1 (inactive). Take `Cc1ccc(S(=O)(=O)NC(=O)COc2ccccc2C)cc1`: the activation factor is 1 (inactive). `CN(C)/C=C(/C(=O)c1ccccc1)S(=O)(=O)c1ccc(Cl)cc1`: the activation factor is 1 (inactive). Turning to `O=C(/C=C/c1c(F)cccc1Cl)Nc1nn[nH]n1`, the activation factor is 1 (inactive).

Turning to `O=C(Oc1cccc(O)c1)C1CCCCC1`, the activation factor is 1 (inactive). For the molecule `Cn1cccc1/C=C1\SC(=O)N(CC(=O)Nc2ccc(F)cc2)C1=O`, the activation factor is 1.1 (inactive). The result for `Cc1cccc(C)c1NC(=O)Nc1ccccc1-n1ccnc1` reads 1.1 (inactive).

As to `CN(C)S(=O)(=O)c1ccc2oc(SCC(=O)Nc3ccccc3F)nc2c1`, the activation factor was 1 (inactive). Turning to `Cc1cc(/C=C2/NC(=O)NC2=O)c(C)n1-c1cccnc1`, the activation factor was 1.1 (inactive). Turning to `Cc1ccc(CN2CCC(N3CCC(C(=O)NCC4CCCO4)CC3)CC2)o1` (stereo not given), the activation factor was 1 (inactive). Consider `CC(NC(=O)c1cccc2ccccc12)c1ccc2c(c1)CCCC2` (stereo not given), for which the activation factor is 1 (inactive). On to `COC(=O)COc1cccc2c(=O)n(CC(=O)NCCc3ccc(OC)c(OC)c3)ccc12`, for which the activation factor is 1 (inactive).

For `COc1ccccc1NC(=O)C1=C(C)Nc2nc3ccccc3n2C1c1cccs1` (stereo not given), the activation factor is 1 (inactive). With `CCn1c2ccccc2c2cc(NC(=O)COC(=O)c3cc(S(=O)(=O)N4CCCCC4)ccc3Cl)ccc21`, the activation factor is 1 (inactive). Regarding `O=C(CN1CCN(Cc2ccc(F)cc2Cl)C1=O)NCc1cccs1`, the activation factor is 1.1 (inactive).

For the molecule `O=C(CCNC(=O)c1ccc([N+](=O)[O-])cc1)Nc1ccccc1N1CCOCC1`, the activation factor is 1 (inactive). `CCOC(=O)C1=NOC(Cn2cc(C(C)=O)c(=O)[nH]c2=O)C1` (stereo not given): the activation factor is 1 (inactive). For `O=C1OC(/C=C/c2ccccc2)=NC/1=C/c1ccco1`, the activation factor was 1 (inactive). The result for `CCCc1nc2c([nH]1)C(c1cccnc1)C(C#N)=C(N)O2` (stereo not given) reads 1 (inactive). The result for `Cc1cc([N+](=O)[O-])nn1CC(=O)Nc1ccc(Cc2ccncc2)cc1` reads 1 (inactive); that for `COc1cc(OC)nc(S(C)(=O)=O)n1`, 1 (inactive). For `N#Cc1cnn2cc(CCN3CCOCC3)c(-c3ccc(F)cc3)nc12`, the activation factor was 1 (inactive). For the molecule `COC(=O)C1CCN(CC(N)=O)CC1`, the activation factor is 1.1 (inactive). In the case of `CCOc1ccc(N2C(=O)CN(c3cccc4ccccc34)C2=S)cc1`, the activation factor is 1.1 (inactive). Turning to `O=C(/C=C/c1ccc([N+](=O)[O-])cc1)NCCSCc1ccco1`, the activation factor was 1 (inactive).

In the case of `CC(=O)Nc1ccc(/C=N/NC(=O)c2cccs2)cc1`, the activation factor is 1 (inactive). As for `COc1ccc(-c2[nH]ncc2CN(C)Cc2cccnc2)c(F)c1`, the activation factor is 1 (inactive).

As for `Cc1ccc2[nH]c(C(=O)O)c(NC(=O)c3ccccc3[N+](=O)[O-])c2c1`, the activation factor was 1 (inactive).

In the case of `CCOC(=O)COc1cc(O)c2c(=O)cc(-c3ccccc3)oc2c1`, the activation factor is 1 (inactive). `CCOC(=O)c1sc(=NC(=O)/C=C/c2cccs2)n(C)c1C`: the activation factor is 1 (inactive). `Cc1nc([N+](=O)[O-])nn1C12CC3CC(CC(Br)(C3)C1)C2`: the activation factor is 1 (inactive). For `COc1ccc(N2CCN(C(=O)CNS(=O)(=O)c3ccc(C)c(C)c3)CC2)cc1`, the activation factor was 1.1 (inactive). Consider `CCCCC(CC)CNC(=O)C(=O)C1C(=O)Nc2ccccc21` (stereo not given), for which the activation factor was 1 (inactive).

For `CCN(CC)C(=O)Oc1ccc(OC(=O)N(CC)CC)cc1`, the activation factor is 1.1 (inactive). As to `Clc1cccc(CN2COc3c(cc(Cl)c4cccnc34)C2)c1`, the activation factor was 1.1 (inactive). As for `CC(Oc1cccc(NC(=O)c2cccs2)c1)C(=O)c1ccccc1` (stereo not given), the activation factor was 1 (inactive).

`C/C(=N/OC(=O)c1cccc(C(F)(F)F)c1)c1cnccn1`: the activation factor was 1 (inactive). The result for `O=C1C2C3C=CC(C3)C2C(=O)N1c1ccc(-c2nc3ccccc3c(=O)o2)cc1` (stereo not given) reads 1 (inactive). Turning to `CC1(C)C2CCC1(C)C(OC(=O)c1ccc(O)cc1)C2` (stereo not given), the activation factor is 1.1 (inactive). With `CCN(C(=O)c1ccc(Br)cc1)c1ccccc1`, the activation factor was 1 (inactive). As for `O=C(CCl)NNc1cccc(Cl)n1`, the activation factor was 1 (inactive). Turning to `Cc1cccc(Nc2nc3c(S(=O)(=O)c4ccccc4)nnn3c3ccccc23)c1C`, the activation factor is 1.1 (inactive). Under `C=C(C)C1CC=C(C)/C(=N/NC(=O)CCCNc2cccc(C)c2)C1` (stereo not given) stands 1 (inactive); under `CCN(CC)CCCNC(=O)c1ccc2c(=O)n(Cc3ccc4c(c3)OCO4)c(=S)[nH]c2c1`, 1 (inactive); under `CCNc1nc(-c2cc3ccccc3o2)cs1`, 1.1 (inactive). With `Cc1cc(N2CCOCC2)nc(-c2ccc(Br)cc2)n1`, the activation factor is 1 (inactive). `Cc1cc(C)n(-c2ccc(C(=O)O)cc2[N+](=O)[O-])n1`: the activation factor is 1 (inactive). For the molecule `CC(=O)c1ccc(NC(=O)c2ccc3c(Cl)c4c(nc3c2)CCCC4)cc1`, the activation factor was 1 (inactive).

Regarding `Nc1nc(NC(=O)/C=C/c2ccccc2)nn1-c1ccccc1`, the activation factor is 1 (inactive). Consider `COc1ccc(C(=O)NC(=S)Nc2ccc(Cl)cn2)cc1OC`, for which the activation factor was 1.1 (inactive). The result for `COc1ccc([N+](=O)[O-])cc1NC(=O)C(C)OC(=O)C1c2ccccc2Oc2ccccc21` (stereo not given) reads 1 (inactive). Regarding `Cc1c(NC(=S)NC(=O)CCc2ccccc2)c(=O)n(-c2ccccc2)n1C`, the activation factor is 1.1 (inactive). The result for `CCCC(=O)n1nc(NCc2ccc(OC)cc2)nc1NCc1ccc(OC)cc1` reads 1 (inactive). Consider `O=C(NNC(=S)NCc1ccco1)C(c1ccccc1)c1ccccc1`, for which the activation factor was 1 (inactive). As for `Cc1ccc(S(=O)(=O)N(CC(=O)NN=C2CCN(C)CC2)c2ccc(F)cc2)cc1`, the activation factor was 1 (inactive). For `COc1ccc(NS(=O)(=O)c2cc(NC(=O)/C=C/c3cc(OC)c(OC)c(OC)c3)ccc2N2CCCCC2)cc1`, the activation factor is 1 (inactive). In the case of `CN1CCN(/N=C/c2ccc(C#N)cc2)CC1`, the activation factor is 1 (inactive). As for `CCC1S/C(=N/N=C/c2ccco2)NC1=O` (stereo not given), the activation factor is 1 (inactive). Take `Cc1ccc(NC(=S)N(CCN2CCCCC2)Cc2ccco2)cc1C`: the activation factor was 1 (inactive). For `O=C(CNC(c1ccccc1)c1ccccc1)Nc1ccc(F)cc1`, the activation factor was 1 (inactive).

As for `Cc1ccc(O)c(-c2cc(C(=O)NCc3ccccc3)[nH]n2)c1`, the activation factor is 2.3 (active). Turning to `CCOC(=O)c1cccc(NC(=O)CCOc2ccccc2)c1`, the activation factor was 1 (inactive). As for `O=C(CN1CCN(c2ccc(O)cc2)CC1)NC1CCCc2ccccc21` (stereo not given), the activation factor is 1 (inactive). With `C=CCN(C(=O)c1cc(C)cc(C)c1)C1(C(=O)Nc2ccccc2)CCN(C(C)C)CC1`, the activation factor was 1 (inactive). On to `O=S(=O)(/N=C(/Nc1ccccc1)c1ccccc1)c1cccs1`, for which the activation factor was 1 (inactive). With `COC(=O)c1cc(NC(=O)Cc2ccccc2[N+](=O)[O-])ccc1Cl`, the activation factor was 1 (inactive). For `COc1ccc(C)cc1NC(=O)CSc1nnc(CC(=O)Nc2ccccc2F)n1C`, the activation factor is 1.1 (inactive). `CCOc1c2ccc(C(=O)NC3CCCc4ccccc43)cc2nn1CC` (stereo not given): the activation factor is 1 (inactive). Turning to `C=CS(=O)c1sc(Cl)c(N2CCOCC2)c1[N+](=O)[O-]` (stereo not given), the activation factor is 1 (inactive).

On to `CCN(CC)CCNC(=O)c1ccc(NS(=O)(=O)c2ccc3c(c2)OCCO3)cc1`, for which the activation factor was 1 (inactive). Regarding `COc1ccc(Cl)cc1C(=O)NNC(=S)NC(=O)/C=C/c1ccco1`, the activation factor was 1.1 (inactive). As for `NC1=C([N+](=O)[O-])C(c2ccccc2)C2=C(CCCC2=O)O1` (stereo not given), the activation factor was 1 (inactive).

For the molecule `CCOC(=O)c1sc(/N=C/C2=C(O)CC(C)(C)CC2=O)c(C(=O)OCC)c1C`, the activation factor is 1 (inactive). As for `Cn1ncc(N2CCN(S(=O)(=O)c3ccc(Br)cc3)CC2)c(Cl)c1=O`, the activation factor is 1.1 (inactive). `O=[N+]([O-])c1cc(S(=O)(=O)CCCN2CCOCC2)ccc1F`: the activation factor is 1 (inactive). For `CCCCC(=O)NCc1ccc(F)cc1`, the activation factor was 1.1 (inactive). The result for `O=C(c1ccc(Cl)c([N+](=O)[O-])c1)N1CCN(c2ccccc2)CC1` reads 1 (inactive); that for `CCC(C)(C)C1CCC(=NNC(=O)c2ccc(Br)o2)CC1` (stereo not given), 1.1 (inactive). Under `COc1ccc(N2C(=O)CC(Nc3ccc(F)cc3)C2=O)c([N+](=O)[O-])c1` (stereo not given) stands 1 (inactive).

On to `O=C(N/N=C/c1ccc(OCC2COCCO2)cc1)c1ccc(Br)cc1` (stereo not given), for which the activation factor was 1 (inactive).

Consider `CCCNS(=O)(=O)c1ccc(CCC(=O)N2CCCC2)cc1`, for which the activation factor is 1.1 (inactive). Take `CCOC(=O)C(NC(C)=O)C(=O)Nc1ccc(OC)cc1` (stereo not given): the activation factor was 1.1 (inactive). Take `CC1(c2cccc([N+](=O)[O-])c2)CC(C)(C)N(C(=O)c2ccccc2)c2ccccc21` (stereo not given): the activation factor was 1 (inactive). Turning to `CN1CCN(c2ccc(NC(=O)c3ccc4c(c3)OCCO4)cc2Cl)CC1`, the activation factor is 1.1 (inactive). As to `CN(C)S(=O)(=O)c1cccc(NC(=O)COC(=O)c2cc(=O)[nH]c(=O)[nH]2)c1`, the activation factor was 1 (inactive). In the case of `COC(=O)c1ccc(-n2cnc3ccccc32)nc1`, the activation factor is 1 (inactive). Under `O=C1CCC(CCC(=O)N2CCCC(C(=O)c3ccc(Cl)cc3)C2)=NN1` (stereo not given) stands 1.1 (inactive); under `COc1ccc(/C=N/NC(=O)c2ccncc2)cc1CN1CCCc2ccccc21`, 1 (inactive); under `COc1cccc(CC2(CO)CCN(Cc3cnc(-c4cccc(C)c4)nc3)CC2)c1`, 1.1 (inactive). In the case of `CCOC(=O)c1ccccc1NC(=O)CSc1nc2ccccc2c(=O)[nH]1`, the activation factor is 1 (inactive).

For the molecule `Cc1nc2sc3c(c2c(=O)n1NC(=O)CCl)CCCC3`, the activation factor was 1 (inactive). With `O=C(NCCc1ccccc1)C1CCC(Cn2c(=O)c3ccccc3n(Cc3cccnc3)c2=O)CC1` (stereo not given), the activation factor was 0.9 (inactive). Regarding `COc1ccc(C(=O)CSc2nc(C)cc(C)n2)cc1[N+](=O)[O-]`, the activation factor was 1 (inactive). For the molecule `Cc1ccc(CN(Cc2cccnc2)C(=S)Nc2cc(Cl)ccc2C)cc1`, the activation factor is 1.1 (inactive). Take `CN1CCN(CC(=O)Nc2cccc([N+](=O)[O-])c2)CC1`: the activation factor is 1 (inactive). Under `O=C(Nc1ccc(C(=O)O)cc1)/C(=C/c1ccc([N+](=O)[O-])cc1)NC(=O)c1ccccc1` stands 1 (inactive); under `CCc1ccccc1NC(=S)N(CCN1CCCCCC1)Cc1ccco1`, 1 (inactive). For `CCOc1ccc(C(=O)Nc2nccs2)cc1[N+](=O)[O-]`, the activation factor is 1 (inactive). The result for `CCOc1ccc(C(=O)NCCCN2CCCC2=O)cc1` reads 1 (inactive).

Take `Cc1ccc(C(=O)NC(=S)Nc2ccc(N3CCOCC3)cc2)cc1`: the activation factor was 1 (inactive). As for `CNC(=S)Nc1ccc([N+](=O)[O-])cc1`, the activation factor was 1 (inactive). On to `CCN(c1ccc(NC(=O)COC(=O)CCc2nc3ccccc3n2-c2ccccc2)cc1)C(C)C`, for which the activation factor is 1 (inactive). Turning to `CCN(CCO)C(=S)Nc1cc(C(=O)OC)ccc1C(=O)OC`, the activation factor was 1 (inactive). The result for `Cc1[nH]c2ccccc2c1/C=C(/C#N)C(=O)NC(C)C` reads 1 (inactive).

The values are drawn from PubChem BioAssay AID1136 (Sanford-Burnham Center for Chemical Genomics, 2008).
